Results published in ChEMBL document CHEMBL4680189, “Immunosuppressive properties of amino acid and peptide derivatives of mycophenolic acid” (Eur J Med Chem, 2020).
Calls of active or inactive are those of the source. The calls are words filed in the database; no cut-off is given here. Where a SMILES comes first, the peptide text is derived from it. [ ]: non-standard residue; d: D form. The star is where a group is joined. Mycophenolyl = COc1c(C)c2c(c(O)c1C/C=C(\C)CCC(=O)*)C(=O)OC2; Arg(NO2) = N=C(NCCC[C@H](N)C(=O)O)N[N+](=O)[O-]

Assays:
[1] = Stability in human Jurkat T cells assessed as compound remaining at EC50 concentration after 3 days by HPLC-MS analysis; type: ADME, cell-based; conditions: time 3 day, read-out: Stabilty
Summary of the method: (§1)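 Compounds incubated at their EC50 concentrations with Jurkat cells for 5 days, sampled daily. Amount measured by HPLC-MS: C18 column at 40 °C, 0.4 mL/min, 0.1% HCOOH water to ACN/MeOH gradient, UV 254 nm, ESI-MS. Peak area on day 1 taken as 100%.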

Jurkat [2] = assay: Immunosuppression-mediated cytotoxicity against human Jurkat T cells assessed as reduction in cell viability incubated for 48 hrs by MTT assay; type: cell-based
Summary of the method: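 Jurkat cells in RPMI-1640 with 10% FBS and P/S, 50×10^3 cells/well, exposed in triplicate to serial dilutions from 1 mg/mL (DMSO/medium) for 48 h at 37 °C, 5% CO2. MTT (5 mg/ml) then added for 3 h. Formazan dissolved in 0.4 N HCl–isopropanol, absorbance read at 570 nm. IC50 from curve fitting; viability at 1 mg/mL used where IC50 could not be reached.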

[3] = Immunosuppression-mediated cytotoxicity against anti-CD3/anti-CD28-stimulated human PBMC cells assessed as reduction in cell viability incubated for 72 hrs by MTT assay; type: cell-based
Summary of the method: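 PBMC from buffy coats of healthy donors, isolated on a Ficoll gradient with erythrocyte lysis. Plated at 50×10^3 cells/well with anti-CD3/anti-CD28, serial compound dilutions, in triplicate. Incubated 72 h, 37 °C, 5% CO2. MTT added for 3 h, formazan dissolved in acidified isopropanol (0.4 N HCl), A570 read. Three donors averaged; IC50 from curve fit.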

[4] = Immunosuppression-mediated antiproliferative activity against anti-CD3/anti-CD28-stimulated human PBMC cells assessed as inhibition of cell growth incubated for 72 hrs by VPD450 staining based flow cytometry; type: functional
Summary of the method: (§2)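 Cells stained with VPD450 (2 μL of 1 mM dye per 10-30×10^6 cells in 1 mL PBS, 15 min, 37 °C), washed. PBMC: 50×10^3 cells/well with anti-CD3/anti-CD28, serial compound dilutions, 72 h. Jurkat: 50×10^3 cells/well, 48 h. 37 °C, 5% CO2, triplicate. Dye dilution by flow cytometry; EC50 from curve fit.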

[5] = Selectivity index, ratio of IC50 for cytotoxicity against human PBMC by MTT assay to EC50 for antiproliferative activity against human PBMC by VPD450 staining based flow cytometry
Summary of the method: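 Ratio of the MTT cytotoxicity IC50 (72 h, stimulated PBMC) to the VPD450 antiproliferative EC50 (72 h, stimulated PBMC), both from fitted concentration-response curves.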

Jurkat [6] = assay: Immunosuppression-mediated antiproliferative activity against human Jurkat T cells assessed as inhibition of cell growth at 1 mg/ml incubated for 48 hrs by VPD450 staining based flow cytometry relative to control; type: functional; set-up: scale not given: the % may be the effect or the level left
Summary of the method: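 Jurkat cells stained with VPD450 (2 μL of 1 mM dye per 10-30×10^6 cells, 15 min, 37 °C) and plated at 50×10^3 cells/well. Compound added at the top concentration, 1 mg/mL (1 mg dissolved in 20 μL DMSO, made up to 1 mL with medium). 48 h at 37 °C, 5% CO2, in triplicate. Read by flow cytometry; […].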

[7] = Immunosuppression-mediated cytotoxicity against anti-CD3/anti-CD28-stimulated human PBMC cells assessed as reduction in cell viability at 1 mg/ml incubated for 72 hrs by MTT assay relative to control; type: cell-based
Summary of the method: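 Anti-CD3/anti-CD28-stimulated PBMC, 50×10^3 cells/well, exposed to compound at the highest concentration, 1 mg/mL, for 72 h at 37 °C, 5% CO2, in triplicate. MTT for 3 h, acidified isopropanol, A570. Viability calculated at that concentration; three donors averaged.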

Jurkat [8] = assay: Immunosuppression-mediated cytotoxicity against human Jurkat T cells assessed as reduction in cell viability at 1 mg/ml incubated for 48 hrs by MTT assay relative to control; type: cell-based
Summary of the method: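 Jurkat cells (RPMI-1640, 10% FBS) plated at 50×10^3 cells/well and exposed to 1 mg/mL compound (1 mg in 20 μL DMSO, made up to 1 mL with medium). 48 h at 37 °C, 5% CO2, in triplicate. MTT (5 mg/mL stock) for 3 h, acidified isopropanol, A570. Viability calculated at that concentration.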

PBMC = assay: Immunosuppression-mediated antiproliferative activity against anti-CD3/anti-CD28-stimulated human PBMC cells assessed as inhibition of cell growth incubated for 72 hrs in presence of GMP by VPD450 staining based flow cytometry; type: functional
Summary of the method: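 VPD450-stained PBMC, 50×10^3 cells/well, anti-CD3/anti-CD28 stimulation, serial compound dilutions plus GMP at 50 μM in the well. Incubated 72 h at 37 °C, 5% CO2, in triplicate. Proliferation read by flow cytometry as dye dilution and expressed relative to controls.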

Jurkat [9] = assay: Immunosuppression-mediated antiproliferative activity against human Jurkat T cells assessed as inhibition of cell growth incubated for 48 hrs by VPD450 staining based flow cytometry; type: functional; summary of the method: as §2
[10] = Selectivity index, ratio of IC50 for cytotoxicity against human Jurkat T cells by MTT assay to EC50 for antiproliferative activity against human Jurkat T cells by VPD450 staining based flow cytometry
Summary of the method: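 Jurkat IC50 from the 48 h MTT assay (50×10^3 cells/well, triplicate) divided by Jurkat EC50. […] Cells treated 48 h with serial dilutions, then dye dilution read by flow cytometry and fitted.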

[11] = Stability in human Jurkat T cells assessed as compound remaining at EC50 concentration after 5 days by HPLC-MS analysis; type: ADME, cell-based; conditions: time 5 day, read-out: Stabilty; summary of the method: as §1

COC(=O)[C@H](CCCNC(=N)N[N+](=O)[O-])NC(=O)[C@@H]1CCCN1C(=O)[C@H](CCCCNC(=O)[C@H](C)N)NC(=O)[C@@H](NC(=O)CC/C(C)=C/Cc1c(O)c2c(c(C)c1OC)COC2=O)[C@@H](C)O (Mycophenolyl-TK(Ala)P[Arg(NO2)]-OMe)
remaining at 72 h [1]: 50%
IC50 (Jurkat [2]): 1000 µM
IC50 [3]: 560 µM
EC50 [4]: 259 µM
Ratio IC50/EC50 [5]: 2.2
Activity (Jurkat [6]): 55.31%

COC(=O)[C@H](CCCNC(=N)N[N+](=O)[O-])NC(=O)[C@@H]1CCCN1C(=O)[C@H](CCCCN)NC(=O)[C@@H](NC(=O)CC/C(C)=C/Cc1c(O)c2c(c(C)c1OC)COC2=O)[C@@H](C)O (Mycophenolyl-TKP[Arg(NO2)]-OMe)
Activity [7]: 99.09%
Activity (Jurkat [8]): 85.82%
EC50 [4]: 130 µM
Activity (Jurkat [6]): 60.78%

CC[C@H](C)[C@H](N)C(=O)NCCCC[C@H](NC(=O)[C@@H]1CCCN1C(=O)[C@H](CCCNC(=N)N[N+](=O)[O-])NC(=O)CC/C(C)=C/Cc1c(O)c2c(c(C)c1OC)COC2=O)C(=O)N[C@H](C(=O)OC)[C@@H](C)O (Mycophenolyl-[Arg(NO2)]PK(Ile)T-OMe)
Activity (Jurkat [8]): 52.48%
IC50 [3]: 533 µM
EC50 [4]: 152 µM
Ratio IC50/EC50 [5]: 3.5
Activity (Jurkat [6]): 52.77%

COC(=O)[C@H](CCCNC(=N)N[N+](=O)[O-])NC(=O)[C@@H]1CCCN1C(=O)[C@H](CCCCNC(=O)[C@@H](N)C(C)C)NC(=O)[C@@H](NC(=O)CC/C(C)=C/Cc1c(O)c2c(c(C)c1OC)COC2=O)[C@@H](C)O (Mycophenolyl-TK(Val)P[Arg(NO2)]-OMe)
Activity (PBMC): inactive
Activity [7]: 56.81%
Activity (Jurkat [8]): 66.56%
EC50 [4]: 432 µM
Activity (Jurkat [6]): 55.1%

COC(=O)[C@@H](NC(=O)CC/C(C)=C/Cc1c(O)c2c(c(C)c1OC)COC2=O)[C@@H](C)O
Activity (PBMC): inactive
IC50 (Jurkat [2]): 17 µM
IC50 [3]: 57 µM
EC50 [4]: 10 µM
EC50 (Jurkat [9]): 10 µM
Ratio IC50/EC50 [10]: 1.8
Ratio IC50/EC50 [5]: 5.7
remaining at 120 h [11]: > 40%

COC(=O)[C@@H](NC(=O)[C@H](CCCCN)NC(=O)[C@@H]1CCCN1C(=O)[C@H](CCCNC(=N)N[N+](=O)[O-])NC(=O)CC/C(C)=C/Cc1c(O)c2c(c(C)c1OC)COC2=O)[C@@H](C)O (Mycophenolyl-[Arg(NO2)]PKT-OMe)
Activity (PBMC): inactive
remaining at 72 h [1]: 50%
IC50 (Jurkat [2]): 971 µM
IC50 [3]: 634 µM
EC50 [4]: 35.4 µM
EC50 (Jurkat [9]): 664 µM
Ratio IC50/EC50 [10]: 1.5
Ratio IC50/EC50 [5]: 18
